What all share (type): biochemical
Assay [1] is described as follows: superoxide. Conditions: xanthine-XO method, 560 nm; triplicate. An outline of the steps: (§1)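 Absorbance endpoint assays, read on a UV-visible spectrophotometer (H2O2 assay on a microplate reader). Percent scavenging was measured across a series of sample concentrations. IC50 was taken from a graph of inhibition percentage versus sample concentration. Triplicate analyses, reported as mean±SD.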

Assay [2] can be described thus: OH radical scavenging activity. As to conditions: absorbance at 520 nm; triplicate. The essentials: as §1
Assay [3] can be described thus: H2O2 radical scavenging activity. As to conditions: 405 nm; triplicate. An outline of the steps: as §1
The nature of assay [4]: NO radical. As to conditions: nitrite scavenging effect, 520 nm; triplicate. An outline of the steps: as §1
The target of assay [5] is xanthine oxidase (XO) (Bos taurus, UniProt P80457). Put plainly: XO inhibitory activity.
Sequence of xanthine oxidase (XO) (P80457 whole entry): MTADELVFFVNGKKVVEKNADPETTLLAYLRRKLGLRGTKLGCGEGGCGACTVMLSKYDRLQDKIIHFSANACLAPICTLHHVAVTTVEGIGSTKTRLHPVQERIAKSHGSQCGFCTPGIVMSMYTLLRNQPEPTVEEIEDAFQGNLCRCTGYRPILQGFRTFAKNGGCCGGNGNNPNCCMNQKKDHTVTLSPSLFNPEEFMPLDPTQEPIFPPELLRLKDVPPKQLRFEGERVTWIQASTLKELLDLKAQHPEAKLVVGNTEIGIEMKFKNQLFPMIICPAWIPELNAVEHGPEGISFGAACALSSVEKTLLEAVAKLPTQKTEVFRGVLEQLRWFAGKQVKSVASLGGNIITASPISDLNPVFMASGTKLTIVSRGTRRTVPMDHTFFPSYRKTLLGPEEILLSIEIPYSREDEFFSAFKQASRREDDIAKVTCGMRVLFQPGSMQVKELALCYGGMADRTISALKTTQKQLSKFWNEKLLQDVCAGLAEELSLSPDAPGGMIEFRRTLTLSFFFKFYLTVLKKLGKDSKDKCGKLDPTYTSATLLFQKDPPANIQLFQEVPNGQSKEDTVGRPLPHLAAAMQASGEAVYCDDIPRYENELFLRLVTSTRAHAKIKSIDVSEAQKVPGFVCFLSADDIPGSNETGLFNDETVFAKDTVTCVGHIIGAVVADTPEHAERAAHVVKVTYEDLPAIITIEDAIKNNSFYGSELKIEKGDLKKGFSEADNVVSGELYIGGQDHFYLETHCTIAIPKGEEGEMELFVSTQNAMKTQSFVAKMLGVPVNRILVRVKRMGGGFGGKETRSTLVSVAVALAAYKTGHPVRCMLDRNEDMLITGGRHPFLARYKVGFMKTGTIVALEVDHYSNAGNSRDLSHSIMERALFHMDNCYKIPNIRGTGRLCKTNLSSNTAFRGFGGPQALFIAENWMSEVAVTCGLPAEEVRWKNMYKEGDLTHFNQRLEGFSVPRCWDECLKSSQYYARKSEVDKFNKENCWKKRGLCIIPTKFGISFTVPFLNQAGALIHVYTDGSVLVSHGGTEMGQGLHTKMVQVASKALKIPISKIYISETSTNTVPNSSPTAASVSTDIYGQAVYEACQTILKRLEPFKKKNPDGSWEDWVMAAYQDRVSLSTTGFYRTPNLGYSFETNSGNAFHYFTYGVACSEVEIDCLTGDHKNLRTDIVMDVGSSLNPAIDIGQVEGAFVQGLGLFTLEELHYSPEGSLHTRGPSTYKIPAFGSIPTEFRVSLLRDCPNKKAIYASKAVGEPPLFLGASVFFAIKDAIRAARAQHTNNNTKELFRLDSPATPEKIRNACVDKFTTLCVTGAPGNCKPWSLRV
Assay [6] addresses tyrosinase. Description: Tyrosinase inhibitory activity. Conditions: L-DOPA substrate, 25°C, 2 min, pH 6.8; mean±SD.

Marks after values point to notes of the source that are not given here.

For the compound `COc1ccc(O)c(C(C)(C)C)c1` [BHA, butylated hydroxyanisole], the “IC50 of O2 radical scavenging activity” value in assay [1] amounted to 68.45 µg/mL. Further, the “IC50 of OH radical scavenging activity” value in assay [2] worked out at 37.22 µg/mL. Also, the “IC50 of H2O2 radical scavenging activity” value in assay [3] was 22.47 µg/mL. Moreover, the “IC50 of NO radical scavenging activity” value in assay [4] was 40.54 µg/mL.
As for `CC1=C(O)C(=O)C(C)(O)S1` (stereo not drawn) [Thiacremonone, 2,4-dihydroxy-2,5-dimethyl-thiophene-3-one], in assay [1], the “IC50 of O2 radical scavenging activity” value came out at 65.05 µg/mL. Further, the “IC50 of OH radical scavenging activity” value in assay [2] came to 92.50 µg/mL. In assay [5], the IC50 is 246 µM. Moreover, the “IC50 Tyrosinase inhibition” value in assay [6] is 101.931±2.601^a μg/mL. Further, in assay [3], the “IC50 of H2O2 radical scavenging activity” value came to 12.60 µg/mL. In addition, the “IC50 of NO radical scavenging activity” value in assay [4] was determined as 81.53 µg/mL.
Turning to `O=C1O[C@H]([C@@H](O)CO)C(O)=C1O` [ascorbic acid, Ascorbic acid], the “IC50 of O2 radical scavenging activity” value in assay [1] was 99.43 µg/mL. The “IC50 of OH radical scavenging activity” value in assay [2] came to 104.93 µg/mL. In addition, the “IC50 of H2O2 radical scavenging activity” value in assay [3] worked out at 42.42 µg/mL. For the same compound, the “IC50 of NO radical scavenging activity” value in assay [4] worked out at 122.64 µg/mL.
As for `Cc1c(C)c2c(c(C)c1O)CC[C@@](C)(CCC[C@H](C)CCC[C@H](C)CCCC(C)C)O2` [α-tocopherol], the “IC50 of O2 radical scavenging activity” value in assay [1] was 84.92 ± 2.34 µg/mL. Also, the “IC50 of OH radical scavenging activity” value in assay [2] came out at 12.93 ± 1.64 µg/mL. Moreover, the “IC50 of H2O2 radical scavenging activity” value in assay [3] was found to be 39.40 ± 0.77 µg/mL. In assay [4], the “IC50 of NO radical scavenging activity” value came out at 15.72 ± 1.22 µg/mL.

These data come from publication PMC4827638 (Preventive Nutrition and Food Science, 2016).
